{"data": "Measurements pooled from the literature", "FOLH1": "Glutamate carboxypeptidase 2 (FOLH1, Homo sapiens, UniProt Q04609)", "PIK3CA": "Phosphatidylinositol 4,5-bisphosphate 3-kinase catalytic subunit alpha isoform (PIK3CA, Homo sapiens, UniProt P42336)", "T1R2/T1R3": "T1R2/T1R3 (Homo sapiens, UniProt Q7RTX0+Q8TE23)", "PIK3CB": "Phosphatidylinositol 4,5-bisphosphate 3-kinase catalytic subunit beta isoform (PIK3CB, Homo sapiens, UniProt P42338)", "note": "Compare with care: the assays were run in different laboratories."}
{"target": "FOLH1", "test": "binding, radioligand", "endpoint": "Kd", "value": "0.0061 µM", "SMILES": "CC1(C)CN(CCCCC(=O)N[C@@H](CCC(=O)O)C(=O)N[C@@H](CCC(=O)O)C(=O)N[C@H](CCCCNC(=O)CCCCCCC(=O)NCCCC[C@H](NC(=O)N[C@@H](CCC(=O)O)C(=O)O)C(=O)O)C(=O)O)CC[N]2CC(C)(C)[S][Tc]2(=[O])[S]1 (stereo partly shown)"}
{"target": "PIK3CA", "test": "enzyme activity, inhibitor, radiometric", "endpoint": "IC50", "value": "> 10 µM", "SMILES": "CN(C)C(=O)c1cc2cnc(Nc3cccc4c(=O)cc(N5CCOCC5)oc34)nc2n1C1CCCC1"}
{"target": "T1R2/T1R3", "test": "calcium signal, agonist", "endpoint": "EC50", "value": "232 µM", "SMILES": "OC[C@H]1O[C@H](O[C@]2(CCl)O[C@H](CCl)[C@@H](O)[C@@H]2O)[C@H](O)[C@@H](O)[C@H]1Cl"}
{"target": "PIK3CB", "test": "enzyme activity, inhibitor, ADP detection", "endpoint": "IC50", "value": "0.0862 µM", "SMILES": "CC(C)c1cccc(C(C)C)c1N=C1C(=O)N(Cc2ccc(Br)cc2)c2ccccc21"}
{"target": "PIK3CA", "test": "enzyme activity, inhibitor, radiometric", "endpoint": "IC50", "value": "0.472 µM", "SMILES": "CN(C)C(=O)c1cc2cnc(Nc3ccc(-c4cccc5c(=O)cc(N6CCOCC6)oc45)cc3)nc2n1C1CCCC1"}
{"target": "Granzyme B (GZMB, Homo sapiens, UniProt P10144)", "test": "enzyme activity, inhibitor, fluorescence", "endpoint": "Ki", "value": "0.0378 µM", "SMILES": "CC[C@H](C)[C@H](NC(=O)[C@H](Cc1nc2ccccc2s1)NC(=O)CCC(=O)O)C(=O)N[C@H]1CCc2cccc3c2N(C1=O)[C@H](C(=O)NCc1cn[nH]n1)C3"}
{"target": "PIK3CA", "test": "enzyme activity, inhibitor, ADP detection", "endpoint": "IC50", "value": "0.098 µM", "SMILES": "CCc1ccc(N=C2C(=O)Nc3ccccc32)cc1"}
{"target": "T1R2/T1R3", "test": "calcium signal, agonist", "endpoint": "EC50", "value": "1340 µM", "SMILES": "CC1=CC(=O)NS(=O)(=O)O1"}
{"target": "PIK3CA", "test": "enzyme activity, inhibitor, ADP detection", "endpoint": "IC50", "value": "0.0434 µM", "SMILES": "O=C1C(=Nc2ccc(Cl)cc2Br)c2ccccc2N1Cc1ccc(Br)cc1"}
{"target": "FOLH1", "test": "binding, radioligand", "endpoint": "Kd", "value": "0.0133 µM", "SMILES": "CC1(C)CN(CCCCC(=O)N[C@H](Cc2ccccc2)C(=O)N[C@H](Cc2ccccc2)C(=O)N[C@H](CCCCNC(=O)CCCCCCC(=O)NCCCC[C@H](NC(=O)N[C@@H](CCC(=O)O)C(=O)O)C(=O)O)C(=O)O)CC[N]2CC(C)(C)[S][Tc]2(=[O])[S]1 (stereo partly shown)"}
{"target": "PIK3CB", "test": "enzyme activity, inhibitor, ADP detection", "endpoint": "IC50", "value": "0.524 µM", "SMILES": "O=C1Nc2ccccc2/C1=N/c1ccccc1Br"}
{"target": "PIK3CA", "test": "enzyme activity, inhibitor, radiometric", "endpoint": "IC50", "value": "> 10 µM", "SMILES": "CN(C)C(=O)c1cc2cnc(Nc3cc(C(F)(F)F)c(-c4cccc5c(=O)cc(N6CCOCC6)oc45)cn3)nc2n1C1CCCC1"}
{"target": "FOLH1", "test": "binding, radioligand", "endpoint": "Kd", "value": "0.0116 µM", "SMILES": "O.O=C([O-])CN(CCN(CC(=O)[O-])Cc1cc(CCC(=O)O)ccc1O)Cc1cc(CCC(=O)NCCCCCC(=O)NCCCC[C@H](NC(=O)N[C@@H](CCC(=O)O)C(=O)O)C(=O)O)ccc1[O-].[Ga+3]"}
